Reference: publication PMC6267698 (Drug Design, Development and Therapy, 2018)
pIC50: −log10 of the molar value.

Assays:
Nrf2 signal pathway = experiment: Western blot of Nrf2 signal pathway proteins in HepG-2 cells; type: cell-based
[1] = test system: P-gp–mediated efflux and CYP3A-mediated metabolism; details: rat, one single dose of Sch B 0.024 mM/kg; cited from earlier work
[2] = test system: CYP450 (CYP1A2/2C9/2D6/2E1/3A4); experiment: Microsomal CYP450 activity detection; type: in vivo, mice; details: Sch B 25.0, 50.0 and 100.0 mg/kg oral, 21 days, dose-dependent
Method in brief: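 Livers came from mice dosed orally for 21 days (25.0–100 mg/kg). Livers (~2 g) were homogenised at 4°C in phosphate buffer pH 7.4 with 1.0 mM EDTA and 250 mM sucrose, spun at 9,000× g then 100,000× g, and the pellet resuspended with 250 mM glycerol. Microsomes (0.5 mg/mL) were incubated with a probe cocktail: phenacetin 10 μM, tolbutamide 100 μM, dextromethorphan 2.5 μM, chlorzoxazone 20 μM, midazolam 5 μM. Reactions ran 30 min with 1 mM NADPH and were stopped with methanol. Metabolites were measured by LC–MS/MS.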

mice liver [3] = experiment: Histopathological analysis of H&E-stained mice liver sections; type: in vivo
Method in brief: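 Mice were given test compound (25.0, 50.0, 100 mg/kg) by mouth daily for 21 days in 0.5% sodium carboxymethylcellulose and killed 24 h after the last dose. Liver was fixed in neutral buffered formalin, embedded in paraffin, cut at 5 μm and stained with H&E.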

mice liver [4] = experiment: TUNEL immunofluorescence staining of mice liver; type: in vivo; details: 100 mg/kg Sch B oral, 21 days
Method in brief: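 After 21 days of daily oral test compound (25.0–100 mg/kg, 0.5% sodium carboxymethylcellulose), paraffin liver sections (10 μm) were treated with 3% H2O2 in methanol for 10 min and blocked with 1% BSA/PBS for 30 min. They were incubated with […] at 4°C overnight, then Alexa Fluor donkey anti-rabbit (1:500) for 1 h at 37°C. Nuclei were stained with DAPI and sections imaged by fluorescence microscopy. n=6.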

CYP3A = details: read-out: IC50 value, inhibition of CYP3A activity; rat liver microsomes; cited from earlier work
Nrf2 pathway = experiment: Western blot of Nrf2 pathway proteins in mice liver tissue; type: in vivo; details: Sch B 25.0–100.0 mg/kg oral, 21 days, Western blotting
Method in brief: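 Mice were dosed orally once daily for 21 days (25.0, 50.0, 100 mg/kg, in 0.5% sodium carboxymethylcellulose). Frozen liver extracts were assayed for protein by Bradford, and equal protein was run on SDS-PAGE and blotted to PVDF. Membranes were blocked in 5% nonfat milk/TBS, probed with anti-Nrf2, HO-1, NQO1, GST or GR at 4°C overnight, then HRP secondary for 1 h at room temperature. Detection was by ECL on X-ray film.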

CYP3A1 mRNA = details: rat primary hepatocytes, Sch B 0.1 µM; cited from earlier work
[5] = Sch B 5 µM, 48-hour incubation, Western blot

SMILES	effect on Sch B-induced activation of Nrf2 and GST expression (Nrf2 signal pathway; ABT 0.5 mM combined with Sch B 5 µM, 48 hours)	tacrolimus bioavailability [1]	HO-1 and GR protein expression (Nrf2 signal pathway; [5])	expression of GST (Nrf2 signal pathway; [5])	expression of Nrf2 (Nrf2 signal pathway; [5])	CYP450 (CYP1A2/2C9/2D6/2E1/3A4) activities in livers of mice [2]	centrilobular hepatocellular infiltration of lymphocytes (mice liver [3]; 100 mg/kg Sch B oral, 21 days, H&E-stained liver sections)	hepatotoxicity in mice (mice liver [3]; highest dose (100 mg/kg) only, oral, 3 weeks)	positive TUNEL cell in liver (mice liver [4])	pIC50 (CYP3A)	protein expression of NQO-1 and GST in mice liver (Nrf2 pathway)	Nrf2 expression in mice liver (Nrf2 pathway; dose-dependent)	expression of CYP3A1 mRNA (CYP3A1 mRNA)
Nn1nnc2ccccc21 [ABT, 1-aminobenzotriazolea, reference compound]	suppressed	–	–	–	–	–	–	–	–	–	–	–	–
COc1cc2c(c(OC)c1OC)-c1c(cc3c(c1OC)OCO3)CC(C)C(C)C2 (stereo not shown) [Sch B, Schisandrin B]	–	increase	no changes	upregulated	upregulated	considerably increased	clearly evident	mild hepatotoxicity	very limited	5.26	dose-dependent increase	upregulated	significantly increase
